Values belong to the molecule of their own block, whether it stands above or below them. Activity calls are given as the source filed them. The calls are words filed in the database; no cut-off is given here.
Assays:
[1] = Antioxidant activity assessed as trolox equivalent of AAPH-induced radical scavenging activity at 10 to 20 uM preincubated for 10 mins followed by AAPH addition measured every minute for 120 mins by ORAC fluorescein assay; assay type: functional
In short: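 ORAC values are expressed as trolox equivalents, mean ± SD of three independent experiments.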

[2] = Metal chelating activity assessed as inhibition of Cu(II)-induced amyloid beta (1 to 42 residues) aggregation at 25 uM after 24 hrs by thioflavin-T fluorescence assay (reference value: 156%); parameters: scale not given: the % may be the effect or the level left
In short: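 Aβ1-42 was incubated with CuSO4 with or without compound, and thioflavin T fluorescence was read. Fluorescence is given as percent of Aβ alone, as mean ± SD of three independent experiments.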

Mus musculus [3] = experiment: Cognition enhancement activity in amyloid beta (25 to 35 residues) induced C57BL/6J mouse model of Alzheimer's disease assessed as decrease in escape latancy at 30 mg/kg/day, ig administered for 26 consecutive days by Morris water maze test; assay type: functional, organism-based
In short: (§1)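 Mice were randomized into 7 groups. All except sham got an ICV injection of Aβ25-35 (3 nmol); sham got the same volume of saline ICV. Dosing was intragastric daily for 26 days, with 0.5% CMC-Na as vehicle for sham and model. Body weight, diarrhea and emesis-like behavior were monitored.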

Mus musculus [4] = experiment: Cognition enhancement activity in amyloid beta (25 to 35 residues) induced C57BL/6J mouse model of Alzheimer's disease assessed as swimming speed at 30 mg/kg/day, ig administered for 26 consecutive days by Morris water maze test (reference value: 15.6 +/- 2.4 cm/sec); assay type: functional; in short: as §1
Mus musculus [5] = experiment: Cognition enhancement activity in amyloid beta (25 to 35 residues) induced C57BL/6J mouse model of Alzheimer's disease assessed as swimming speed at 4 mg/kg/day, ig administered for 26 consecutive days by Morris water maze test (reference value: 15.6 +/- 2.4 cm/sec); assay type: functional; in short: as §1
Mus musculus [6] = experiment: Cognition enhancement activity in amyloid beta (25 to 35 residues) induced C57BL/6J mouse model of Alzheimer's disease assessed as swimming path length in virtual platform at 30 mg/kg/day, ig administered for 26 consecutive days by Morris water maze test (10.2 +/- 3.2 cm); assay type: functional; in short: as §1
Mus musculus [7] = experiment: Cognition enhancement activity in amyloid beta (25 to 35 residues) induced C57BL/6J mouse model of Alzheimer's disease assessed as swimming time in effective region at 30 mg/kg/day, ig administered for 26 consecutive days by Morris water maze test (4.3 +/- 1.3 sec); assay type: functional; in short: as §1
Mus musculus [8] = experiment: (§2) Neuroprotection in C57BL/6J mouse model of amyloid beta (25 to 35 residues) induced Alzheimer's disease assessed as reduction in ratio of apoptotic neuron in CA1 hippocampus region at 30 mg/kg/day, ig administered for 26 consecutive days by hematoxylin and eosin staining-based light microscopic analysis (reference value: 40.6 +/- 12.5%); assay type: ADME, organism-based; parameters: scale not given: the % may be the effect or the level left; settings: in vivo, po
In short: (§3)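 Hippocampal CA1, CA3 and DG neurons were stained with H&E after the Aβ25-35 ICV model and 26-day intragastric dosing. Denatured cell index = denatured cells/total cells, n = 5. Values are mean ± SD, two-way ANOVA versus model.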

Mus musculus [9] = experiment: as §2, with “in” for “in C57BL/6J mouse model of”, “induced C57BL/6J mouse model of” for “induced”, “CA3” for “CA1”, “80.2” for “40.6”, “8.6%)” for “12.5%)”; assay type: ADME, organism-based; parameters: scale not given: the % may be the effect or the level left; settings: in vivo, po; in short: as §3
Mus musculus [10] = experiment: as §2, with “in” for “in C57BL/6J mouse model of”, “induced C57BL/6J mouse model of” for “induced”, “DG” for “CA1”, “55.8” for “40.6”, “7.2%)” for “12.5%)”; assay type: ADME, organism-based; parameters: scale not given: the % may be the effect or the level left; settings: in vivo, po; in short: as §3
[11] = Drug metabolism in Sprague-Dawley rat liver microsomes assessed as metabolic rate up to 180 mins in presence of NADPH by UV-based LC-MS/MS analysis; assay type: ADME, Microsome; settings: 3 h
[12] = Metal chelating activity assessed as inhibition of Cu(II)-induced amyloid beta (1 to 42 residues) aggregation at 25 uM after 24 hrs by TEM assay
In short: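 Samples were prepared as for the ThT assay. 10 µL aliquots were applied to carbon-coated copper grids for 2 min, then stained with 3% phosphotungstic acid for 2 min and imaged by transmission electron microscopy.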

in vitro [13] = settings: PAMPA
in vitro [14] = settings: Sprague-Dawley, rat, liver microsomes
[15] = biological target: 3',5'-cyclic-AMP phosphodiesterase 4D (Homo sapiens, UniProt Q08499); experiment: Inhibition of human PDE4D2 (86 to 413 residues) catalytic domain using [3H]-cAMP as substrate after 15 mins by liquid scintillation counting method
3',5'-cyclic-AMP phosphodiesterase 4D, sequence (Q08499 whole entry, the tested form may be a part): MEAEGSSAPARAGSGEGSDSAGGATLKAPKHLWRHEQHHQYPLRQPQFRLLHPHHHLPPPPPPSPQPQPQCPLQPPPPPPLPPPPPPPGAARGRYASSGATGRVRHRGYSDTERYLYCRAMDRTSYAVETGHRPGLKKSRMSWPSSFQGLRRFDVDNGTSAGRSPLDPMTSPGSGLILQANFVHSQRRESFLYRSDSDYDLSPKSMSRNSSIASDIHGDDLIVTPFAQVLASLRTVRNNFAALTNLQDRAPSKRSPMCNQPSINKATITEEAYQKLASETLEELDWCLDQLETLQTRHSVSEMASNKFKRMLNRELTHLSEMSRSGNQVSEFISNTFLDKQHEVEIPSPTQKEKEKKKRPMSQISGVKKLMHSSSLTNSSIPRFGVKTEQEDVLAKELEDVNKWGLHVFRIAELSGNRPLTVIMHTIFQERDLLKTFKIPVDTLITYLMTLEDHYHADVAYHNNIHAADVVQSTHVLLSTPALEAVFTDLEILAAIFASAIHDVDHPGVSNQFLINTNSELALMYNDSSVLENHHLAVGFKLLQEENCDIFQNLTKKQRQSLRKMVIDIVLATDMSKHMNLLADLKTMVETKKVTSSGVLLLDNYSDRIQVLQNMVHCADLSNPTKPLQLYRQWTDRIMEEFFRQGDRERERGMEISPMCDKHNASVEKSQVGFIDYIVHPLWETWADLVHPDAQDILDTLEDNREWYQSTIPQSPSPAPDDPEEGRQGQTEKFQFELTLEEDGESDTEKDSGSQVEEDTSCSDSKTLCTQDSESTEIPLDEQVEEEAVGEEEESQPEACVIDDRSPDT

[16] = Metal chelating activity of the compound assessed as formation of cupric-compound complex at 50 uM after 30 mins by UV-vis spectrophotometric analysis
In short: (§4)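 UV-vis absorption spectra of compound (50 µM) were recorded in HEPES buffer alone and with 50 µM CuSO4, ZnCl2, FeSO4 or FeCl3, and spectral changes were assessed.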

[17] = Metal chelating activity of the compound assessed as formation of zinc-compound complex at 50 uM after 30 mins by UV-vis spectrophotometric analysis; in short: as §4
[18] = Metal chelating activity of the compound assessed as formation of ferric-compound complex at 50 uM after 30 mins by UV-vis spectrophotometric analysis; in short: as §4
[19] = Metal chelating activity of the compound assessed as formation of ferrous-compound complex at 50 uM after 30 mins by UV-vis spectrophotometric analysis; in short: as §4
SH-SY5Y = experiment: Cytotoxicity against human SH-SY5Y cells assessed as effect on cell viability at 10 uM after 24 hrs by MTT assay; assay type: cell-based
In short: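 SH-SY5Y viability was measured by MTT after exposure to compounds at 10 µM. Results are percent of vehicle control from three independent experiments.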

[20] = Metal chelating activity assessed as inhibition of Cu2+-induced amyloid beta (1 to 42 residues) aggregation at 25 uM after 24 hrs by thioflavin-T fluorescence assay (reference value: 156%); parameters: scale not given: the % may be the effect or the level left
In short: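 Aβ1-42 was incubated with Cu(II) (CuSO4) with or without compound, and thioflavin T fluorescence was read. The Aβ-alone signal was set as 100%. Mean ± SD of three independent experiments.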

[21] = Metal chelating activity assessed as inhibition of Cu(II)/ascorbate-induced ROS production by measuring […] level at 10 uM by fluorescence assay
In short: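 A Cu-ascorbate redox system in PBS (pH 7.4) at 37 °C, with Cu(II) 5 µM, ascorbate 150 µM and coumarin-3-carboxylic acid 50 µM as the hydroxyl radical trap. Compound was pre-incubated 10 min before ascorbate was added. Fluorescence of 7-hydroxy-CCA (ex 395, em 450 nm) was read every 30 s for 15 min.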

[22] = Acute Toxicity in C57BL/6 mouse assessed as mouse mortality up to 2000 mg/kg, ig measured over 14 days; assay type: organism-based; settings: in vivo, po, 336 h
In short: (§5)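 Mice given a single intragastric dose of test compound at various dosages, then observed for 14 days for death and abnormal behaviour. On day 14, animals were sacrificed and heart, liver, lungs and kidneys examined.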

[23] = Acute Toxicity in C57BL/6 mouse assessed as abnormal behavior up to 2000 mg/kg, ig measured over 14 days; assay type: organism-based; settings: in vivo, po, 336 h; in short: as §5
[24] = Acute Toxicity in C57BL/6 mouse up to 2000 mg/kg, ig measured every 14 days; assay type: organism-based; settings: in vivo, po, 336 h; in short: as §5
[25] = Hepatotoxicity in C57BL/6 mouse assessed as abnormal changes up to 2000 mg/kg, ig after 14 days by microscopic analysis; assay type: toxicity, organism-based; settings: in vivo, po, 336 h; in short: as §5
[26] = Hepatotoxicity in C57BL/6 mouse assessed as tissue damage up to 2000 mg/kg, ig after 14 days by microscopic analysis; assay type: toxicity, organism-based; settings: in vivo, po, 336 h; in short: as §5
[27] = Cardiotoxicity in C57BL/6 mouse assessed as abnormal changes up to 2000 mg/kg, ig after 14 days by microscopic analysis; assay type: toxicity, organism-based; settings: in vivo, po, 336 h; in short: as §5
[28] = Cardiotoxicity in C57BL/6 mouse assessed as tissue damage up to 2000 mg/kg, ig after 14 days by microscopic analysis; assay type: toxicity, organism-based; settings: in vivo, po, 336 h; in short: as §5
[29] = Nephrotoxicity in C57BL/6 mouse assessed as abnormal changes up to 2000 mg/kg, ig after 14 days by microscopic analysis; assay type: toxicity, organism-based; settings: in vivo, po, 336 h; in short: as §5
[30] = Nephrotoxicity in C57BL/6 mouse assessed as tissue damage up to 2000 mg/kg, ig after 14 days by microscopic analysis; assay type: toxicity, organism-based; settings: in vivo, po, 336 h; in short: as §5
[31] = Acute Toxicity in C57BL/6 mouse lung assessed as abnormal changes up to 2000 mg/kg, ig after 14 days by microscopic analysis; assay type: organism-based; settings: in vivo, po, 336 h; in short: as §5
[32] = Acute Toxicity in C57BL/6 mouse lung assessed as tissue damage up to 2000 mg/kg, ig after 14 days by microscopic analysis; assay type: organism-based; settings: in vivo, po, 336 h; in short: as §5
[33] = Toxicity in amyloid beta (25 to 35 residues) induced C57BL/6J mouse model of Alzheimer's disease assessed as loss of body weight at 30 mg/kg/day, ig administered for 26 consecutive days; assay type: organism-based; settings: in vivo, po; in short: as §1
[34] = Toxicity in amyloid beta (25 to 35 residues) induced C57BL/6J mouse model of Alzheimer's disease assessed as diarrhea at 30 mg/kg/day, ig administered for 26 consecutive days; assay type: organism-based; settings: in vivo, po; in short: as §1
[35] = Toxicity in amyloid beta (25 to 35 residues) induced C57BL/6J mouse model of Alzheimer's disease assessed as emesis at 30 mg/kg/day, ig administered for 26 consecutive days; assay type: organism-based; settings: in vivo, po; in short: as §1
Mus musculus [36] = experiment: Cognition enhancement activity in amyloid beta (25 to 35 residues) induced C57BL/6J mouse model of Alzheimer's disease assessed as increase in number of virtual platform crossing at 30 mg/kg/day, ig administered for 26 consecutive days by Morris water maze test; assay type: functional, organism-based; in short: as §1

Compound: Oc1c(I)cc(Cl)c2cccnc12 [CLIOQUINOL]
Activity [1]: 0.6 equiv
Activity [2]: 66%
Activity (Mus musculus [3]): Active
Activity (Mus musculus [4]): 16 cm/s
Activity (Mus musculus [5]): Active
Activity (Mus musculus [6]): 18 cm
Time (Mus musculus [7]): 5.8 s
Activity (Mus musculus [8]): 24.2%
Activity (Mus musculus [9]): 37.8%
Activity (Mus musculus [10]): 19.7%
K [11]: 0.0194 min⁻¹
Activity [12]: Active
Papp at 10 h, 100 ug/ml (in vitro [13]): 5.2 ×10⁻⁶ cm/s
half-life (in vitro [14]): 35.8 min

Compound: COc1ccc(NC(=O)c2ccc3cccc(O)c3n2)cc1OC1CCCC1
IC50 [15]: 4.15 µM
Activity [1]: 1.98 equiv

Compound: COc1ccc(C(=O)Nc2ccc3cccc(O)c3n2)cc1OC1CCCC1
IC50 [15]: 4.64 µM
Activity [1]: 0.7 equiv
Papp at 10 h, 100 ug/ml (in vitro [13]): 16.4 ×10⁻⁶ cm/s

Compound: COc1ccc(C(=O)Nc2ccc(O)c3ncccc23)cc1OC1CCCC1.Cl
IC50 [15]: 0.492 µM
Activity [1]: 0.63 equiv
Activity [16]: Active
Activity [17]: Active
Activity [18]: Active
Activity [19]: Active
Activity (SH-SY5Y): Non-Toxic
Activity [20]: 51%
Activity [2]: 46%
Activity [21]: Active
Activity [22]: Non-Toxic
Activity [23]: Non-Toxic
Activity [24]: Non-Toxic
Activity [25]: Non-Toxic
Activity [26]: Non-Toxic
Activity [27]: Non-Toxic
Activity [28]: Non-Toxic
Activity [29]: Non-Toxic
Activity [30]: Non-Toxic
Activity [31]: Non-Toxic
Activity [32]: Non-Toxic
Activity (Mus musculus [3]): Active
Activity [33]: Non-Toxic
Activity [34]: Non-Toxic
Activity [35]: Non-Toxic
Activity (Mus musculus [5]): 15.3 cm/s
Activity (Mus musculus [36]): Active
Activity (Mus musculus [6]): 18 cm
Time (Mus musculus [7]): 6.1 s
Activity (Mus musculus [8]): 13.8%
Activity (Mus musculus [9]): 37.1%
Activity (Mus musculus [10]): 26.8%
K [11]: 0.0134 min⁻¹
Activity [12]: Active
Papp at 10 h, 100 ug/ml (in vitro [13]): 5.9 ×10⁻⁶ cm/s
half-life (in vitro [14]): 51.7 min

Compound: COc1ccc(C(=O)Nc2cc(Cl)c(O)c3ncccc23)cc1OC1CCCC1.Cl
IC50 [15]: 3.13 µM
Activity [1]: 0.56 equiv
Activity (SH-SY5Y): Toxic
Activity [20]: 70.2%

The next lines start with results.

IC50 [15]: 7.63 µM
Compound: COc1ccc(C(=O)Nc2ccc(O)c3ncccc23)cc1OC
Activity [1]: 1.34 equiv

IC50 [15]: 4.32 µM
Compound: COc1ccc(NC(=O)c2ccc3cccc(O)c3n2)cc1OC
Activity [1]: 1.03 equiv

IC50 [15]: 8.07 µM
Compound: COc1ccc(NC(=O)c2ccc3c(Cl)cc(Cl)c(O)c3n2)cc1OC
Activity [1]: 1.05 equiv

From ChEMBL document CHEMBL4422614 (Eur J Med Chem, 2019)
